Data as given in ChEMBL document CHEMBL1150421, “Synthesis and analgesic/anti-inflammatory evaluation of fused heterocyclic ring systems incorporating phenylsulfonyl moiety” (2008).

Legend:
Rattus norvegicus [1] = assay: Antiinflammatory activity in Albino rat assessed as inhibition of carrageenan-induced edema at 50 mg/kg, po after 3 hrs
Rattus norvegicus [2] = assay: Antiinflammatory activity in Albino rat assessed as inhibition of carrageenan-induced edema at 50 mg/kg, po after 5 hrs
Mus musculus [3] = assay: Analgesic activity against visceral pain in Albino mouse assessed as acetic acid-induced writhing at 50 mg/kg, po after 30 mins relative to indomethacin; format: functional
Mus musculus [4] = assay: Analgesic activity against visceral pain in Albino mouse assessed as acetic acid-induced writhing at 50 mg/kg, po after 30 mins; format: functional
How it was run: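 Mice (20–25 g, acclimatized 1 week, 12 h light/dark, 21–23 °C) given compound orally at 50 mg/kg as a suspension in 2% Tween 80. Negative controls got water in Tween 80. Visceral pain measured as acetic acid-induced writhing; indomethacin 50 mg/kg was the reference.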

Mus musculus [5] = assay: Analgesic activity in Albino mouse at 50 mg/kg, po assessed as thermal stimuli reaction time change after 30 mins by hot plate method relative to basal level; format: functional
How it was run: (§1)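 Hot-plate at 52 °C ± 0.1 °C with a 60 s cut-off, six mice per group. Dosing was oral, 50 mg/kg in 2% Tween 80. Latency to paw licking or jumping was recorded before dosing and at 0.5, 1 and 2 h. Results are given as % change from the pre-drug value, with one-way ANOVA and Duncan's test (P < 0.05).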

Mus musculus [6] = assay: Analgesic activity in Albino mouse at 50 mg/kg, po assessed as thermal stimuli reaction time change after 1 hr by hot plate method relative to basal level; format: functional
How it was run: as §1

Rattus norvegicus [7] = assay: Antiinflammatory activity in Albino rat assessed as inhibition of carrageenan-induced edema at 50 mg/kg, po after 1 hr
Rattus norvegicus [8] = assay: Antiinflammatory activity in Albino rat assessed as inhibition of carrageenan-induced edema at 50 mg/kg, po after 4 hrs
Mus musculus [9] = assay: Analgesic activity in Albino mouse at 50 mg/kg, po assessed as thermal stimuli reaction time change after 2 hrs by hot plate method relative to basal level; format: functional
How it was run: as §1

Rattus norvegicus [10] = assay: Antiinflammatory activity in Albino rat assessed as inhibition of carrageenan-induced edema at 50 mg/kg, po after 6 hrs
Mus musculus [11] = assay: Analgesic activity in Albino mouse at 50 mg/kg, po assessed as thermal stimuli reaction time change after 2 hrs mins by hot plate method relative to indomethacin; format: functional
Mus musculus [12] = assay: Analgesic activity in Albino mouse at 50 mg/kg, po assessed as thermal stimuli reaction time change after 30 mins by hot plate method relative to indomethacin; format: functional
Mus musculus [13] = assay: Analgesic activity in Albino mouse at 50 mg/kg, po assessed as thermal stimuli reaction time change after 1 hr by hot plate method relative to indomethacin; format: functional
Rattus norvegicus [14] = assay: Antiinflammatory activity in Albino rat assessed as inhibition of carrageenan-induced edema at 50 mg/kg, po after 2 hrs

Row | SMILES | inhibition in vivo at 50 mg/kg (Rattus norvegicus [1]) [%] | inhibition in vivo at 50 mg/kg (Rattus norvegicus [2]) [%] | Activity (Mus musculus [3]) | Activity (Mus musculus [4]) [%] | Activity (Mus musculus [5]) [%] | Activity (Mus musculus [6]) [%] | inhibition in vivo at 50 mg/kg (Rattus norvegicus [7]) [%] | inhibition in vivo at 50 mg/kg (Rattus norvegicus [8]) [%] | Activity (Mus musculus [9]) [%] | inhibition in vivo at 50 mg/kg (Rattus norvegicus [10]) [%] | Activity (Mus musculus [11]) | Activity (Mus musculus [12]) | Activity (Mus musculus [13]) | inhibition in vivo at 50 mg/kg (Rattus norvegicus [14]) [%]
1 | Cc1ccc(-c2c(S(=O)(=O)c3ccccc3)cnc3cc(-c4ccccc4)nn23)cc1 | 36.4 | 28.2 | 0.32 | 28 | 15.2 | 18.6 | 42.5 | 22.6 | 15.2 | 15.5 | 0.19 | 0.35 | 0.24 | 41
2 | Cc1ccc(-c2c(S(=O)(=O)c3ccccc3)cnc3cc(-c4ccc(Br)cc4)nn23)cc1 | 69.2 | 31.7 | 0.76 | 65.2 | 29 | 56.4 | 74.1 | 26.6 | 56.4 | 54.3 | 0.7 | 0.67 | 0.73 | 72.6
3 | Cc1ccc(-c2c(S(=O)(=O)c3ccccc3)cnc3ncnn23)cc1 | 4.4 | 2.4 | 0 |  | 7.1 | 5.3 | 7.5 | 3.3 | 0 | 1.9 | 0 | 0.16 | 0.06 | 5.2
4 | Cc1ccc(-c2c(S(=O)(=O)c3ccccc3)cnc3cc(C)nn23)cc1 | 23.2 | 8.1 | 0.35 | 30 | 16 | 16 | 25.8 | 14 | 5.3 | 8.7 | 0.07 | 0.37 | 0.21 | 25.2
5 | Cc1ccc(-c2c(S(=O)(=O)c3ccccc3)cnc3c(Br)c(-c4ccccc4)nn23)cc1 | 54.8 | 0 | 0.99 | 85.6 | 43.8 | 78 | 65.5 | 12.5 | 68.4 | 6.6 | 0.84 | 1.02 | 1.02 | 61
6 | O=S(=O)(c1ccccc1)c1cnc2cc(-c3ccc(Cl)cc3)nn2c1-c1ccc(Br)cc1 | 24.8 | 13.8 | 0.77 | 66.7 | 33 | 72.2 | 24.2 | 18.6 | 51.8 | 13.2 | 0.63 | 0.77 | 0.93 | 24.7
7 | Cc1ccc(-c2c(S(=O)(=O)c3ccccc3)cnc3nc4ccccc4n23)cc1 | 4.2 | 0 | 0.1 | 9.1 | 9.2 | 23 | 7.3 | 0 | 21.5 | 0 | 0.26 | 0.21 | 0.3 | 5
8 | O=S(=O)(c1ccccc1)c1cnc2ncnn2c1-c1ccc(Br)cc1 | 1.6 | 0.8 | 0.12 | 10.8 | 5.4 | 6.8 | 2.2 | 1.3 | 5.4 | 0.9 | 0.06 | 0.12 | 0.08 | 4.2
9 | Cc1ccc(-c2cc3ncc(S(=O)(=O)c4ccccc4)c(-c4ccc(C)cc4)n3n2)cc1 | 31.2 | 17 | 0.86 | 74.4 | 25 | 67.1 | 54.6 | 20 | 57.5 | 11.6 | 0.71 | 0.58 | 0.87 | 42.6
10 | Cc1cc2ncc(S(=O)(=O)c3ccccc3)c(-c3ccc(Br)cc3)n2n1 | 4.4 | 0 | 0.65 | 56.4 | 27 | 44.1 | 7.4 | 0 | 39.7 | 0 | 0.49 | 0.63 | 0.57 | 5.2
11 | COc1ccc2c(c1)c(CC(=O)O)c(C)n2C(=O)c1ccc(Cl)cc1 [INDOMETHACIN] | 44 | 28.4 |  | 85.8 | 43 | 77.2 | 77 | 28.7 | 81 | 50 |  |  |  | 56
